MEKK2mut PB1 HTS: signal of MEK5 binding to mutant human MEKK2 PB1 domain; percent response, % at 10 µM; hit rate 0.35% among 290,000; bead flow cytometry, Alexa488-MEK5 binding to MEKK2 mutant; in the data active = percent response above about 24%, passing the limit was not always enough
UBC13 polyUb: human UBC13 polyubiquitination inhibition; P61088; UBC13 polyubiquitin chain formation, TR-FRET; inhibition, % at 20 µM; hit rate 0.47% among 330,000; in the data active = inhibition above about 45%, passing the limit was not always enough
MEKK3 PB1 HTS: MEKK3-MEK5 PB1 interaction, increase or decrease; binding response (% of control), % at 10 µM; Q99759; AID 1529; hit rate 1.4% among 290,000; bead-based flow cytometry, Alexa488-MEK5 binding to MEKK3; actives lie on both sides; 0 = blocked by unlabeled MEK5, 100 = vehicle;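 active = binding response more than 3 SD above or below the average of its plate-row segment, actives on both sides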;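 also: Alexa488 bead fluorescence after subtracting the streptavidin-only scavenger bead signal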
PREPL inhibitor: inhibits the human prolyl oligopeptidase-like enzyme | Q4J6C6 | recombinant PREPL, fluorescence polarization activity-based probe | inhibition, % at 5.96 µM | hit rate 0.68% among 320,000 | AID 2751; in the data active = inhibition above about 43%;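 also: 0% = enzyme with DMSO and 100% = wells lacking enzyme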
Target sequence (Q4J6C6 whole entry, looked up): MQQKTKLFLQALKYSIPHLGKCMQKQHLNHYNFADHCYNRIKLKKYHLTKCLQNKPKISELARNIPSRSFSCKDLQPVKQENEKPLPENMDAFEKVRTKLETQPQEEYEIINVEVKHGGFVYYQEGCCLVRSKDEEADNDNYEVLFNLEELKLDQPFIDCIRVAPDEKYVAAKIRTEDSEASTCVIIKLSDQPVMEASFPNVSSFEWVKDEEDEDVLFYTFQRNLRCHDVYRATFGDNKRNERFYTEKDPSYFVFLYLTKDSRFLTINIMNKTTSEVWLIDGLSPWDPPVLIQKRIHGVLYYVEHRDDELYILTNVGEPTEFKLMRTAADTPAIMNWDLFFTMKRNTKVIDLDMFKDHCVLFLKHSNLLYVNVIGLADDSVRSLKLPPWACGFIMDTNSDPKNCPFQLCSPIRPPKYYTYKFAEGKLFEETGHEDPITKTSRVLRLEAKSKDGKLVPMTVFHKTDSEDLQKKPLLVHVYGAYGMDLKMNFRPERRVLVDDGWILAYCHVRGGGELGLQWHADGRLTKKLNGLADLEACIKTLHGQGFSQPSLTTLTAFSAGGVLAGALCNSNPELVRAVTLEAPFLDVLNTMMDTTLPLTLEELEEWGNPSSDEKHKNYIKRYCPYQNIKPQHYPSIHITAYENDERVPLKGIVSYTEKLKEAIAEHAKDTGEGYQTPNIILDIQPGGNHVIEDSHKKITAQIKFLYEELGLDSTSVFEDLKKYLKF
MEKK2 WT-MEK5: raises or lowers MEK5 binding to wildtype human MEKK2 PB1 domain. Q9Y2U5. bead flow cytometry, Alexa488-MEK5 binding to MEKK2 WT; actives lie on both sides. binding response (% of control), % at 10 µM. hit rate 1.1% among 290,000. AID 1531; in the data active = binding response below about 67% or above about 130%
Apaf-1 inh: human Apaf-1 inhibition | O14727 | reconstituted apoptosome caspase-3 activity, DEVD-Rh110 fluorescence | inhibition, % at 20 µM | hit rate 0.71% among 330,000 | AID 489030; active = inhibition of at least 40% at 20 µM;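 also: plate controls were DMSO wells for no effect and DEVD-CHO caspase inhibitor wells for full effect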
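System: Apoptosome proteins | Medium: Hepes pH 7.5 with detergent and BSA | Also added: Cytochrome c trigger plus (Z-DEVD)2-Rh110 caspase-3 substrate | Incubation: 30 min compound preincubation, 50 min activation, room temperature | Detection: Rhodamine 110 fluorescence at Ex 480/Em 540 nm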
MEKK2wt confirm: raises or lowers MEK5 binding to wildtype human MEKK2, retest; hit rate 2.4% among 5,900; bead flow cytometry, Alexa488-MEK5 binding to MEKK2 WT; actives lie on both sides; binding response (% of control), % at 10 µM; shares compounds with MEKK3 PB1 HTS; in the data active = binding response below about 16% or above about 210%; inactive = in between
MEKK2mut confirm: signal of MEK5 binding to mutant human MEKK2, retest | percent response, % at 10 µM | shares compounds with MEKK3 PB1 HTS | bead flow cytometry, Alexa488-MEK5 binding to MEKK2 mutant | hit rate 2% among 5,900; in the data active = percent response mostly above about 71%, no sharp cut-off; inactive = mostly below about 38%;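 also: higher means compound restores mutant binding toward wildtype level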
MEKK3 confirm: MEKK3-MEK5 PB1 inhibition, single concentration confirmation; shares compounds with MEKK3 PB1 HTS; bead flow cytometry, Alexa488-MEK5 binding to MEKK3; hits give low values; binding response (% of control), % at 10 µM; hit rate 1.8% among 5,900;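 active = binding response below 72% of control, or above a set upper limit, though filed actives all read lower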;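 also: 100% = DMSO only wells and 0% = binding blocked by excess unlabeled MEK5; lower values mean stronger disruption of MEK5 binding to MEKK3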
* = called active by the depositor; · = no result shown; [ ] = remark or other dose. Rows were chosen to be rich in hits. Some 3.1% of all compounds tested hit in one or more screens of this group.

SMILES | MEKK2mut PB1 HTS | UBC13 polyUb | MEKK3 PB1 HTS | PREPL inhibitor | MEKK2 WT-MEK5 | Apaf-1 inh | MEKK2wt confirm | MEKK2mut confirm | MEKK3 confirm
COc1ccccc1N1CCN(C2CCN(S(=O)(=O)c3ccc4ccccc4c3)CC2)CC1 | 3 | 4 | 103 | 7 | 145* | 30 | 118 | 1 | 92
O=C(O)CSc1nc(SCc2ccccc2Cl)nc2c1CCCC2 | 10 | 2 | 122* | -4 | 125 | 4 | 103 | 0 | 103
Cc1cccc(-n2ncc3c(=O)[nH]c(SCC(=O)N4CC(=O)Nc5ccccc54)nc32)c1 | · | -12 | · | 6 | · | 2 | · | · | ·
COc1ccc(C)cc1S(=O)(=O)N1c2ccc(C)cc2C2CN(C)CCC21 (centres undefined) | · | 4 | · | · | · | -2 | · | · | ·
COc1ccccc1NC1=NCC(=O)N1Cc1ccccc1 | 47* | -10 | 58 | -1 | 58 | 14 | 102 | 0 | 100
Nc1cc(Cl)ccc1C(=O)OCC(=O)NCc1cccs1 | · | 16 | · | 15 | · | -1 | · | · | ·
Cc1ccc2cc(C#N)c(SCC(=O)NCc3ccco3)nc2c1 | -17 | -8 | 2.0*[inhibitor] | -14 | 2.0*[inhibitor] | 6 | 98 | -6 | 100
Cc1ccc(C(C)NC(=S)NC2CCCCC2)c(C)c1 (centres undefined) | -4 | 2 | 103 | · | 96 | 14 | · | · | ·
O=C(NCc1cc(F)ccc1F)C1CCC(=O)N(C2CCCCCC2)C1 (centres undefined) | 2 | 0 | 98 | 5 | 102 | -6 | · | · | ·
O=C(O)c1ccccc1C(=O)N1CCN(Cc2ccc3c(c2)OCO3)CC1 | 1 | 4 | 100 | · | 101 | 7 | · | · | ·
COc1ccc(N=C2S/C(=C\c3ccc(N4CCOCC4)o3)C(=O)N2CCc2c[nH]c3ccccc23)cc1 | 99* | -90 | 107 | 22 | 161* | 15 | 88 | -25 | 91
Cc1ccc2nc(N(CCCN(C)C)C(=O)c3ccc(Br)s3)sc2c1 | 35 | 21 | 102 | -51 | 169* | -5 | 166 | 29 | 108
CCOc1ccc(-n2c(SCc3cc(=O)oc4cc(C)c(C(C)C)cc34)nnc2-c2cccnc2)cc1 | 0 | 0 | 128* | 14 | 102 | 12 | 107 | 5 | 107
N#Cc1ccccc1NC(=O)c1ccccc1OCC(=O)Nc1ccc2c(c1)oc1ccccc12 | -11 | -14 | 78*[inhibitor] | -33 | 88 | -18 | 91 | -33 | 96
Cc1ccc(NC(=O)CC2SC(=Nc3ccc(O)cc3)NC2=O)cc1 (centres undefined) | 0 | -1 | 133* | -1 | 115 | 10 | 123 | 10 | 106
CCCN(CC(=O)Nc1ccccc1C)C(=O)c1nn(CC)c(=O)c2ccccc12 | · | -11 | · | 7 | · | 11 | · | · | ·
O=C(CCN1CCC(c2ccccc2)C1)c1cccs1 (centres undefined) | -8 | -5 | 81*[inhibitor] | 5 | 81 | -15 | 100 | -3 | 100
O=C(O)/C=C\C(=O)Nc1ccc(Oc2ccccc2)cc1 | 0 | 0 | 98 | -4 | 92 | -20 | · | · | ·
COc1ccc(N2C(=O)CC(Sc3nc(C)cc(C)c3C#N)C2=O)cc1 (centres undefined) | -3 | 0 | 1.0*[inhibitor] | -5 | -7.0*[inhibitor] | -16 | 102 | 2 | 106
Cc1nn(-c2cc(N(S(C)(=O)=O)S(C)(=O)=O)c(Cl)cc2Cl)c(=O)n1C | -4 | 10 | 91 | 14 | 92 | -12 | · | · | ·
CCc1cc2cc(C(=O)N3CCN(Cc4ccccc4)CC3)sc2s1 | -13 | 15 | 77*[inhibitor] | -1 | 91 | 29 | 89 | -11 | 85
CCOC(=O)c1ccc(S(=O)(=O)NNC(=O)c2cccc(N(C)C)c2)cc1 | 4 | -1 | 3.0*[inhibitor] | -13 | 3.0*[inhibitor] | -11 | 98 | -3 | 100
Cc1c(C(=O)NCCSCc2c(F)cccc2Cl)cnn1-c1ccc(Cl)cc1 | 28 | 3 | 129* | 1 | 128 | 7 | 97 | -3 | 102
COc1cccc(O)c1CN1CCC(C(=O)Nc2ccc(Oc3cccnc3)cc2)CC1 | 11 | 0 | 101 | 14 | 114 | 16 | · | · | ·
O=C1CSC(=S)N1c1cccc(Cl)c1 | 6 | 1 | 102 | -9 | 103 | 10 | · | · | ·
SMILES | MEKK2mut PB1 HTS | UBC13 polyUb | MEKK3 PB1 HTS | PREPL inhibitor | MEKK2 WT-MEK5 | Apaf-1 inh | MEKK2wt confirm | MEKK2mut confirm | MEKK3 confirm
CSc1ccccc1C(=O)C1CCCN(C(=O)c2cncs2)C1 (centres undefined) | 4 | 8 | 101 | 0 | 107 | 4 | · | · | ·
Cc1cccc2cc(C(c3nnnn3Cc3ccc4c(c3)OCO4)N3CCCC3)c(=O)[nH]c12 (centres undefined) | -12 | -7 | 89 | 12 | 90 | 5 | · | · | ·
Cc1cccc(N/N=C(\C#N)S(=O)(=O)C(C)(C)C)c1 | -3 | · | 101 | 0 | 95 | · | · | · | ·
CSCCC(NC(=O)c1ccccc1)C(=O)N1CCN(C(C)=O)CC1 (centres undefined) | · | 3 | · | -3 | · | -4 | · | · | ·
O=CN1CCN(C(=O)COc2ccc(Cl)cc2Br)CC1 | 0 | -8 | 149* | 10 | 108 | 19 | 98 | -3 | 101
COc1ccc(NC(=O)CCNC(=O)c2ccc([N+](=O)[O-])cc2)cc1S(=O)(=O)N1CCCCC1 | · | -3 | · | · | · | 12 | · | · | ·
CCc1ccc(NC(=O)C(C)Sc2ccc(S(=O)(=O)N3CCN(C)CC3)cn2)cc1 (centres undefined) | · | 9 | · | 10 | · | -2 | · | · | ·
OC(COC(c1ccccc1)c1ccccc1)CN1CCc2ccccc2C1 (centres undefined) | 6 | 12 | 103 | 7 | 102 | 15 | · | · | ·
CCCS(=O)(=O)N1CCN(CC2CC3C=CC2C3)CC1 (centres undefined) | 24* | -4 | 108 | 5 | 104 | 6 | 106 | 12 | 108
Cc1nnc(SCC(=O)Nc2cc(S(C)(=O)=O)ccc2Cl)n1Cc1ccccc1 | -1 | -2 | 96 | 19 | 94 | 0 | · | · | ·
CCOc1ccc(OCCNCc2ccc(OC(C)C(=O)N(C)C)c(OCC)c2)cc1 (centres undefined) | 8 | -4 | 101 | 21 | 122 | 8 | · | · | ·
COC(=O)c1ccccc1OCCCCN1CC(C)OC(C)C1 (centres undefined) | 1 | 9 | 152* | 4 | 102 | 0 | 109 | 12 | 108
COc1ccc(NC(=O)N(Cc2cc3cc(C)ccc3[nH]c2=O)CC2CCCO2)cc1 (centres undefined) | 30 | 7 | 130* | -2 | 119 | -1 | -4.0*[inhibitor] | -2 | 86
C=CCc1c(OC(C)=O)c2ccccc2n(C)c1=O | 0 | 8 | 147* | 0 | 104 | -1 | 106 | 3 | 106
CCOC(=O)C1=C(C)NC(C)=C(C(=O)OCC)C1C(=O)OCC(=O)NCCc1ccccc1 | · | 12 | · | 16 | · | 9 | · | · | ·
CCc1cccc(C)c1NC(=O)CN1C(=O)NC(CCc2ccccc2)C1=O (centres undefined) | · | 5 | · | -2 | · | 1 | · | · | ·
